ChEMBL document CHEMBL5120825, “The azulene scaffold from a medicinal chemist's perspective: Physicochemical and in vitro parameters relevant for drug discovery” (Eur J Med Chem, 2022)
Values after ≈ are worked out from the molar mass of the structure shown.

Columns and labels:
[1] = Aqueous solubility of the compound at pH 2.2 incubated for 24 hrs under shaking condition by LC-UV analysis; assay type: physicochemical; details: aqueous medium
In short: (§1)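 The highest concentration tested was 250 μM, so results are capped at that level. Values are reported in µg/ml.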

[2] = Octanol-water partition coefficient, logD of the compound at pH 11 by HPLC analysis; assay type: physicochemical
[3] = Octanol-water partition coefficient, logD of the compound at pH 2 by HPLC analysis; assay type: physicochemical
[4] = Aqueous solubility of the compound at pH 4.5 incubated for 24 hrs under shaking condition by LC-UV analysis; assay type: physicochemical; details: aqueous medium; in short: as §1
[5] = Permeability of the compound at pH 7.4 by PAMPA assay; assay type: ADME; details: read-out: permeability
[6] = Lipophilicity, logP of the compound; assay type: physicochemical; details: octanol/water
[7] = Aqueous solubility of the compound at pH 6.8 incubated for 24 hrs under shaking condition by LC-UV analysis; assay type: physicochemical; details: aqueous medium; in short: as §1
[8] = Metabolic stability in human liver microsomes assessed as hepatic blood flow at 1 uM preincubated with compound followed by NADPH addition by LC-MS/MS analysis; assay type: ADME, Microsome; details: read-out: QH

SMILES	solubility thermodynamic at 24 h [1] [µg/mL]	logD ([2]; read-out: logD)	logD ([3]; read-out: logD)	solubility thermodynamic at 24 h [4] [µg/mL]	Papp [5] [×10⁻⁶ cm/s]	logP ([6]; read-out: logP)	solubility thermodynamic at 24 h [7] [µg/mL]	hepatic extraction ratio at 1 µM [8]	logD [2]	logD [3]	logP [6]
COC(=O)c1ccc2c(C(=O)c3ccccc3)cn(C(=O)c3ccccc3)c2c1	< 1	5.2	5.2	< 1	2.1	5.2	< 1				
O=C(NCCc1cnc[nH]1)c1ccc2ccc(C(=O)c3ccccc3)c-2cc1	> 77	2.3	1.3	57 (≈ 154 µM)	0.3	2.3	< 1	0.41			
O=C(NCCO)c1ccc2[nH]cc(C(=O)c3ccccc3)c2c1	39 (≈ 126 µM)			18 (≈ 58.4 µM)	0.01		15 (≈ 48.6 µM)	0.53	1.3	1.3	0.6
O=C(Nc1cc2cccccc-2c1)c1cccnc1	43 (≈ 173 µM)	1.3	1.3	3 (≈ 12.1 µM)	4.8	2.4	2 (≈ 8.06 µM)	0.71			
Cn1cc(C(=O)N2CCC(C(N)=O)CC2)c2ccccc21	> 71	0.4		44 (≈ 154 µM)	0.2		> 64	< 0.23		1.1	0.4
COC(=O)c1ccc2c(C(=O)c3ccccc3)c[nH]c2c1	< 1	2.7		< 1	1.5		< 1			3.1	2.7
COC(=O)c1ccc2c(C(=O)N(C)C)cn(C)c2c1	50 (≈ 192 µM)			> 52	4.2		49 (≈ 188 µM)	0.82	1.9	1.9	1.4
COC(=O)c1ccc2ccc(C(=O)Nc3ccccc3)c-2cc1	< 1	4	4	< 1	0.4	3.8	< 1				
O=C(NCCc1c[nH]c2ccccc12)c1ccc2[nH]cc(C(=O)c3ccccc3)c2c1	< 1	2.8		< 1	< 0.01		1 (≈ 2.45 µM)	0.84		3.3	2.8
NC(=O)C1CCN(C(=O)c2c[nH]c3ccccc23)CC1		-0.2			< 0.01			< 0.23		0.3	-0.2
Cn1cc(C(=O)c2ccccc2)c2cc(C(=O)NCCc3c[nH]c4ccccc34)ccc21	< 1	3.5	3.6	< 1	0.04	3.5	< 1	0.79			
O=C(NCc1cccnc1)c1ccc2ccc(C(=O)c3ccccc3)c-2cc1	70 (≈ 191 µM)	1.4	1.4	< 1	2.4	3	< 1	0.46			
CN(C)C(=O)Cc1ccc2ccn(C)c2c1	> 54	1.7	1.9	> 53	7.6	1.7	> 53	< 0.23			
COC(=O)c1ccc2c(C(=O)Nc3ccccc3)cn(C)c2c1	< 1			< 1	2.2		< 1		3.4	3.4	2.9
COC(=O)c1ccc2[nH]cc(C(=O)c3ccccc3)c2c1	< 1	2.5		< 1	2.8		< 1			2.9	2.5
COC(=O)c1ccc2ccn(C(=O)c3ccccc3)c2c1	< 1	4.3	4.4	< 1	0.5	4.3	< 1				
CN1CCN(C(=O)c2ccc3[nH]cc(C(=O)c4ccccc4)c3c2)CC1	> 74	1.3	0.5		0.2	1.3	69 (≈ 199 µM)	< 0.23			

SMILES	solubility thermodynamic at 24 h [1] [µg/mL]	logD ([2]; read-out: logD)	logD ([3]; read-out: logD)	solubility thermodynamic at 24 h [4] [µg/mL]	Papp [5] [×10⁻⁶ cm/s]	logP ([6]; read-out: logP)	solubility thermodynamic at 24 h [7] [µg/mL]	hepatic extraction ratio at 1 µM [8]	logD [2]	logD [3]	logP [6]
COC(=O)c1ccc2c(c1)c(C(=O)c1ccccc1)cn2C(=O)c1ccccc1	< 1	5.2	5.2	< 1	1.3	5.2	< 1				
COC(=O)c1ccc2c(C(=O)c3ccccc3)cc(C(=O)c3ccccc3)c-2cc1	< 1	5.5	5.6	< 1	0.3	5.5	< 1				
O=C(Nc1ccc2ccccc2c1)c1cccnc1	> 50	2.4	1.4	6 (≈ 24.2 µM)		2.4	4 (≈ 16.1 µM)	0.67			
O=C(NCCc1cnc[nH]1)C1=CC2C(C(=O)c3ccccc3)=CN=C2C=C1 (stereo not drawn)	> 81	0.8	0.7	78 (≈ 218 µM)	< 0.01	0.8	66 (≈ 184 µM)	< 0.23			
O=C(NCc1cccnc1)c1ccc2[nH]cc(C(=O)c3ccccc3)c2c1	> 79	0.8	0.8	1 (≈ 2.81 µM)	0.1	1.4	< 1	0.56			
Cn1c(NC(=O)c2cccnc2)cc2ccccc21	> 59	-0.1	-0.1		4.9	1.3		0.23			
c1ccc2cc(CN3CCCCC3)ccc2c1	34 (≈ 151 µM)	> 5.5	0.9	30 (≈ 133 µM)	4.6	> 5.5	27 (≈ 120 µM)	0.72			
Cn1c(NC(=O)Cn2ccccc2=O)cc2ccccc21					3.3		3 (≈ 10.7 µM)	< 0.23	1.5	1.5	1.1
NC(=O)C1CCN(C(=O)c2cccc3ccccc23)CC1	> 70	0.8		> 71	0.2		> 71	< 0.23		1.3	0.8
CN1CCN(C(=O)c2ccc3c(c2)c(C(=O)c2ccccc2)cn3C)CC1	78 (≈ 216 µM)	2	0.7	76 (≈ 210 µM)	1.9	2	68 (≈ 188 µM)	< 0.23			
COC(=O)c1ccc2ccc(C(=O)c3ccccc3)c-2cc1	< 1	4.7	4.8	< 1	0.1	4.7	< 1				
CN(C)C(=O)Cc1ccc2ccccc2c1	41 (≈ 192 µM)	2.4		39 (≈ 183 µM)	4.7		40 (≈ 188 µM)	0.4		2.7	2.4
O=C(NCCc1c[nH]c2ccccc12)c1ccc2ccc(C(=O)c3ccccc3)c-2cc1	< 1	4.3	4.4	< 1	0.03	4.3	< 1	0.69			
COC(=O)c1ccc2c(ccn2C(=O)c2ccccc2)c1	< 1	4.4	4.5	< 1	0.5	4.4	< 1				
CN(C)C(=O)Cc1ccc2cc[nH]c2c1	> 51	1		> 51	1.3		> 51	< 0.23		1.4	1
O=C(Cn1ccccc1=O)Nc1cc2ccccc2[nH]1	> 60			> 67	0.1		> 67	< 0.23	1	1	0.4
Cn1cc(C(=O)c2ccccc2)c2cc(C(=O)NCc3cccnc3)ccc21	81 (≈ 219 µM)	0.9	0.9	3 (≈ 8.12 µM)	1.7	2.1	< 1	< 0.23			
